Results collected from several papers.
pIC50: −log10 of the molar value.
Mode: inhibitor
ACSL4: Long-chain-fatty-acid--CoA ligase 4 (ACSL4, Homo sapiens, UniProt O60488)
CDK7 with cyclin H: Cyclin-dependent kinase 7, with cyclin H (CDK7, Homo sapiens, UniProt P50613)
HDAC6: Protein deacetylase HDAC6 (HDAC6, Homo sapiens, UniProt Q9UBN7)

CCc1ccc(C(=O)COc2ccc(CC3SC(=O)NC3=O)cc2)nc1 (stereo not shown)  pIC50 (ACSL4; enzyme activity): 5.22
CNS(=O)(=O)c1ccc(Nc2ncc(C(F)(F)F)c(N3CCC(C)(O)CC3)n2)c(C)c1  pIC50 (CDK7 with cyclin H; enzyme activity, radiometric): 5.71
COC(=O)/C=C/c1ccc(OCCN(C)C(=O)c2ccc(C3(C(F)(F)F)N=N3)cc2)cc1  pIC50 (ACSL4; enzyme activity): 4.61
CN(CCCCCCNC(=O)CNc1cccc2c1C(=O)N(C1CCC(=O)NC1=O)C2=O)Cc1cn(Cc2ccc(C(=O)NO)cc2)c2ccccc12 (stereo not shown)  pIC50 (HDAC6; enzyme activity, fluorescence): 7.59
Cc1cc(S(=O)(=O)NCCO[C@H]2CC[C@H](CN3CCC(c4ccn5c(N6CCC(=O)NC6=O)cnc5c4)CC3)CC2)ccc1Nc1ncc2cc(Cl)c(=O)n(C3CCCC3)c2n1  pIC50 (CDK7 with cyclin H; enzyme activity, radiometric): 5.42
COC(=O)/C=C/c1ccc(OCCN(C)c2ccccc2)cc1  pIC50 (ACSL4; enzyme activity): 5.82
CNS(=O)(=O)c1ccc(Nc2ncc(C(F)(F)F)c([C@H]3CC[C@@](C)(O)CC3)n2)c(C)c1  pIC50 (CDK7 with cyclin H; enzyme activity, radiometric): 5.14
O=C(/C=C/c1ccc(O)c(O)c1)O[C@H]1[C@H](O)[C@@H](O)[C@H](OCCc2ccc(O)c(O)c2)O[C@@H]1CO  pIC50 (3-hydroxy-3-methylglutaryl-coenzyme A reductase (HMGCR, Homo sapiens, UniProt P04035); enzyme activity, absorbance): 4.13
COc1ccc(Nc2ncnc3c2ncn3Cc2ccc(C(=O)NO)cc2)cc1  pIC50 (HDAC6; enzyme activity, fluorescence): > 8.70
CN(CCCOc1ccc(CC2SC(=O)NC2=O)cc1)c1ccccc1 (stereo not shown)  pIC50 (ACSL4; enzyme activity): 6.22
CN(CCCCCCNC(=O)COc1ccc(C2CCC(=O)NC2=O)cc1)Cc1cn(Cc2ccc(C(=O)NO)cc2)c2ccccc12 (stereo not shown)  pIC50 (HDAC6; enzyme activity, fluorescence): 7.51
COc1ccc(N(Cc2csc(-c3ccc(C)cc3)n2)C(=O)CCCCCC(=O)NO)cc1  pIC50 (HDAC6; enzyme activity): 8.60
O=C(NO)c1ccc(Cn2cnc3c(Nc4ccc(Br)cc4F)ncnc32)cc1  pIC50 (HDAC6; enzyme activity, fluorescence): 8.04
CCc1ccc(CCOc2ccc(CC3SC(=O)NC3=O)cc2)nc1 (stereo not shown)  pIC50 (ACSL4; enzyme activity): 5.19
Cc1cc(O)c(-c2ccc([C@@H](C)CN(C)C)cc2)c2c1[nH]c(=O)c1sccc12  pIC50 (CDK7 with cyclin H; enzyme activity): < 6.00
CN(CCOc1cccc(CC2SC(=O)NC2=O)c1)c1ccccc1 (stereo not shown)  pIC50 (ACSL4; enzyme activity): 5.00
CN(C)C(=O)c1cc2cnc(Nc3ccc(-c4ccc5c(=O)cc(N6CCOCC6)oc5c4)cc3)nc2n1C1CCCC1  pIC50 (CDK7 with cyclin H; enzyme activity): < 5.00
O=C(CNc1cccc2c1C(=O)N(C1CCC(=O)NC1=O)C2=O)NCCCCCCN1CCc2c(c3ccccc3n2Cc2ccc(C(=O)NO)cc2)C1 (stereo not shown)  pIC50 (HDAC6; enzyme activity, fluorescence): 7.40
COc1ccc(N(Cc2csc(-c3ccccc3)n2)C(=O)CCCCCC(=O)NO)cc1  pIC50 (HDAC6; enzyme activity): 8.57
COCCN1CCN(Cc2ccc(-c3n[nH]c4c3C(=O)c3c(NC(=O)NN5CCOCC5)cccc3-4)cc2)CC1  pIC50 (Protein kinase 6 (Plasmodium falciparum, UniProt Q8IDW1); enzyme activity, radiometric): 6.08
COC(=O)/C=C/c1ccc(OCCN(C)C(=O)c2ccccc2)cc1  pIC50 (ACSL4; enzyme activity): 6.42
CCc1oc2cc(F)c(F)cc2c1C(=O)c1cc(Br)c(O)c(Br)c1  pIC50 (Solute carrier organic anion transporter family member 2B1 (SLCO2B1, Homo sapiens, UniProt O94956); transporter uptake, radiometric): 6.87
CN1C(=O)SC(Cc2ccc(OCCN(C)c3ccccn3)cc2)C1=O (stereo not shown)  pIC50 (ACSL4; enzyme activity): 5.35
CNS(=O)(=O)c1ccc(Nc2ncc(C(F)(F)F)c(N3CCC[C@](C)(O)C3)n2)c(C)c1  pIC50 (CDK7 with cyclin H; enzyme activity, radiometric): 5.79
N=C(N)NCCCC(=O)O  pIC50 (Alkaline phosphatase, tissue-nonspecific isozyme (Rattus norvegicus, UniProt P08289); enzyme activity in cells, absorbance): 1.82
